Only some compounds are listed: those with a hit (about 2.9% of all), similar ones and a draw of the others.
SENP7 block – SENP7 protease inhibition; Q9BQF6; recombinant SENP7, Z-RLRGG-aminoluciferin luminescence, 40 min; inhibition, % at 5 µM; hit rate 1.5% among 330,000; AID 434973;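 active = inhibition above about 50% at the single test dose, limit read from the data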
SENP6 block – inhibitors of human SENP6 protease; Q9GZR1; hit rate 1.8% among 330,000; inhibition, % at 10 µM; Recombinant SENP6 catalytic domain, aminoluciferin luminescence;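 active = inhibition above about 50% at the single tested dose, limit read from the data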
Target sequence (Q9GZR1 628-1112 limits assumed): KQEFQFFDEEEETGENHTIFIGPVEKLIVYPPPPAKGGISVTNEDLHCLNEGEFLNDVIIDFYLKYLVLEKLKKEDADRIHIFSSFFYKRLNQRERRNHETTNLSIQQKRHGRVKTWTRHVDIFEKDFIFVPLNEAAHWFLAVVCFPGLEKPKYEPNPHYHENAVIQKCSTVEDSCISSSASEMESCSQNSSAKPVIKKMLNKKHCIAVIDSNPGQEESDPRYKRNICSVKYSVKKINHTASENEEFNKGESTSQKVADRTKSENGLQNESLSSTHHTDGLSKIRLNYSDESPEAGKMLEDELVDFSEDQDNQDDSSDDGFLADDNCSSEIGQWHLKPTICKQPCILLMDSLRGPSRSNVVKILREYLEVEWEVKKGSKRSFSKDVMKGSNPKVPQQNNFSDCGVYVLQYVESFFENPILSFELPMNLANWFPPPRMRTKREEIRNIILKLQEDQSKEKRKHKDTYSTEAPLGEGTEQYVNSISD
SENP8 block-1 – SENP8 (human) protease inhibition; inhibition, % at 20 µM; Q96LD8; recombinant SENP8, Nedd8 substrate fluorescence; hit rate 0.64% among 360,000; AID 602440; in the data active = inhibition mostly above about 40%, no sharp cut-off; inactive = mostly below about 27%
HSP90 inh – inhibitors of HSP90 luciferase refolding in rabbit reticulocyte lysate; luciferase refolding luminescence, 3 h; inhibition, % at 5.6 µM; hit rate 0.91% among 290,000; AID 1789;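 active = inhibition above the screen-wide mean plus 3 SD, computed separately per campaign, cut at about 16% in these data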;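 also: inhibitors lower the luminescence because luciferase stays unfolded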
SENP8 block-2 – blocks the human protease SENP8 | inhibition, % at 10 µM | Q96LD8 | purified SENP8, Z-RLRGG-aminoluciferin cleavage, luminescence | hit rate 1.2% among 330,000 | AID 2540; in the data active = inhibition above about 50%
SENP1 inh – blocks the human SENP1 SUMO protease catalytic domain; inhibition, % at 10 µM; Q9P0U3; AID 624204; recombinant SENP1 catalytic domain, CyPet-SUMO1-YPet FRET cleavage; hit rate 0.21% among 360,000;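 active = inhibition at least 30% at 10 µM, raw YFP signal under a set limit, fluorescence ratio 0.5 to 1.5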
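Material: hSENP1 catalytic domain, recombinant; medium: Tris pH 8 with BME, BSA, NP40 and catalase; compound: single concentration of 10 µM compound, 0.5% DMSO final; technique: FRET read of cyan and yellow fluorescence; timing: 50 min enzyme reaction, room temperature, light-protected; reagent: SFCypet-SUMO1-SFYpet substrate at 25 nM; control set: no-enzyme low, enzyme-DMSO high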
SENP8 confirm – human SENP8 inhibition, confirmed; shares compounds with SENP7 block; Recombinant SENP8, Z-RLRGG-aminoluciferin luminescence, 60 min; inhibition, % at 12.5 µM; hit rate 40% among 6,200; AID 488912;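 active = mean inhibition across replicates above about 50%, limit read from the data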
SENP6 conf – confirmation of human SENP6 protease inhibitors | recombinant SENP6, Z-RLRGG-aminoluciferin luminescence | hit rate 58% among 6,200 | shares compounds with SENP7 block | inhibition, % at 12.5 µM
SENP7 confirm – confirmation of human SENP7 protease inhibitors. AID 488917. hit rate 69% among 6,200. shares compounds with SENP7 block. inhibition, % at 12.5 µM. recombinant SENP7, Z-RLRGG-aminoluciferin luminescence, 40 min
Casp3 SENP sel – caspase-3 inhibition (SENP selectivity assay). purified caspase-3, Z-DEVD-aminoluciferin luminescence, 60 min. shares compounds with SENP7 block. hit rate 60% among 6,200. inhibition, % at 12.5 µM;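 active = mean inhibition above about 50%, limit read from the data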
Luc interf – interferes with luciferase luminescence in SENP counter-screen; shares compounds with SENP7 block; Pre-incubated SENP8/Z-RLRGG-aminoluciferin, luciferase luminescence interference; inhibition, % at 12.5 µM; hit rate 39% among 6,200;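 active = mean inhibition above about 50% when retested at one dose, limit read from the data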
A number is an active result; n = inactive; x = no result given.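 The calls were made as follows, unless noted: active = mean inhibition above about 50% in the one-dose retest (limit read from the data); inactive = the rest.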

SMILES	SENP7 block	SENP6 block	SENP8 block-1	HSP90 inh	SENP8 block-2	SENP1 inh	SENP8 confirm	SENP6 conf	SENP7 confirm	Casp3 SENP sel	Luc interf
COC(=O)/C=C1\SC(=NC(=O)c2ccc(-c3ccccc3)cc2)NC1=O	n	n	n	x	n	n	x	x	x	x	x
Cc1cccc(-c2nc3cc([N+](=O)[O-])ccc3o2)c1	82	n	n	n	n	n	n	n	72	75	n
CC(=O)NCCNc1nc2cc(-c3ccsc3)sc2c(=O)n1C	x	x	n	x	x	n	x	x	x	x	x
COc1ccc(-c2cc(=O)n(-c3nc4ccccc4[nH]3)[nH]2)cc1	n	91.3	n	n	86.6	n	n	92.3	100.9	95.7	54.5
O=C(O)COc1ccc(NC(=O)c2ccc3c(c2)C(=O)N(C2CCCCC2)C3=O)cc1	x	x	n	n	x	n	x	x	x	x	x
C(=N\n1cnnc1)/c1cccs1	n	n	n	n	n	n	x	x	x	x	x
Cn1c(=O)c2cc(NC(=S)NC3CCCCC3)ccc2n1-c1ccccc1	x	x	n	x	x	n	x	x	x	x	x
CS/C(Nc1cc(Cl)ccc1Cl)=C(/C#N)C(=O)c1ccco1	89	97	n	n	94	n	92	94	98	91	97
O=S1(=O)C=C[C@@H](CO)N1Cc1ccc(Br)cc1	x	x	n	x	x	n	x	x	x	x	x
O=C(NCCc1ccc([N+](=O)[O-])cc1)c1ccccc1	n	n	n	n	n	n	x	x	x	x	x
C=CCOc1ccc(/C=C2/C(=N)N3N=C(CC(=O)N4CCCC4)SC3=NC2=O)cc1OC	n	n	n	n	n	n	x	x	x	x	x
CC(Oc1ccc(Br)cc1)C(=O)Nc1ccc(S(=O)(=O)Nc2nccs2)cc1 (centres undefined)	n	n	n	n	n	n	x	x	x	x	x
S=c1nc(-c2ccc(Br)cc2)oc2c1CCCC2	n	n	n	n	n	n	x	x	x	x	x
CCC(=O)Nc1cccc(NC(=O)c2cc3ccccc3o2)c1	74	67	n	n	54	n	74	67	88	74	70
Cc1cc(C(=O)Nc2ccc(C(=O)O)cc2)c(C)o1	73.7	80.4	n	n	68.4	n	n	61.3	87.7	91.3	65.0
CCN(C(=O)Nc1cccc(Cl)c1)c1ccccc1	n	n	n	n	n	n	x	x	x	x	x
O=C(N/N=C/c1ccccc1)c1n[nH]c2c1CCCC2	50	58	n	n	n	n	n	n	69	76	n
Cc1ccc(S(=O)(=O)Oc2cccc(/C=N/Nc3ccc(C(=O)O)cc3)c2)cc1	62	n	n	n	88	n	n	96	101	n	90
O=C(NC1(O)C(=O)c2ccccc2C1=O)c1ccc(C(F)(F)F)cc1	80	74	81	n	67	n	79	91	84	n	n
COC(=O)c1sccc1NC(=O)Cc1ccc(OC)cc1	n	51	n	n	n	n	n	n	79	63	58
Cc1ccc(S(=O)(=O)NCC(=O)NCC2COc3ccccc3O2)cc1C (centres undefined)	n	n	n	x	n	n	x	x	x	x	x
O=c1c2ccccc2ncn1Cc1ccc(Cl)c(Cl)c1	n	n	n	n	n	n	x	x	x	x	x
Cc1cccc(Nc2nc(-c3ccccn3)cs2)n1	79	76	n	n	70	n	n	78	95	74	86
O=C(NN=Cc1cc([N+](=O)[O-])ccc1O)c1cccc2ccccc12	x	x	n	x	x	n	x	x	x	x	x
Cc1cc(C=C2C(=O)c3ccccc3C2=O)c(C)n1-c1ccc(C(=O)O)cc1	n	n	n	n	n	n	x	x	x	x	x
COc1ccc(NC(=O)C(=O)NCC2CCCN2S(=O)(=O)c2ccc(C)cc2)cc1 (centres undefined)	n	n	n	x	n	n	x	x	x	x	x

Bioassay records from PubChem.
